Our source for the yeast fitness values is the RNAGym collection of RNA variant scans (doi:10.1126/science.aae0568).

Variants at the floor of the assay were thinned out.

B1: tRNA (parent)
chain: GUUCCGUUGGCGUAAUGGUAACGCGUCUCCCUCCUAAGGAGAAGACUGCGGGUUCGAGUCCCGUACGGAACG

In this data set the parent is B1. The data set can be described thus: yeast fitness relative to wild type (ratio to wild type); higher = fitter; tRNA-Arg(CCU), competitive growth, 37 C, YPD. The essentials:
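Variants of the tRNA-Arg(CCU) gene, chemically synthesised with a 3% per-site mutation rate at 69 sites, were placed at the native genomic locus in Saccharomyces cerevisiae. The pooled strains were competed in YPD at 37°C for 24 hours in six parallel replicates. Gene amplicons from the start population and from each end population were read by 100-nucleotide paired-end sequencing. Darwinian fitness relative to wild type came from changes in genotype frequencies; genotypes needed ≥ 100 starting reads, and estimates < 0.5 were set to 0.5.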
In the case of GUUCCAUUGGUGUAAUGGUAACGCGUCUCCCUCGUAAGGAGAAGACUGCGGGUUCGAGUCCCGUACGGAACG, the yeast fitness was determined as 0.567.
In the case of GUUCCAUUGGCGUAAUGGUAACGCGUCUCCCUCCUAAGGAGCAGACUGCGGGGUCGAGUCCCGUACCGAACG, the yeast fitness is at most 0.5.
The result for GUUCCAUUGGUGCAAUGGUAACGCGUCUCCCUCCUAAGGAGAGGACUGCGGGUUCGAGUCCCGUACAGAACG reads 0.58; that for GUUCCAUUGGCGUAAUGGUAACGCGUCUCCCUCCUAAGGAGUAGACUGCGGGUUCGAGUCCCGUACGGAACG, 0.784; that for GUUCCAUUGGCGUAAUGGUAACGCGUCUCCCUCCUAAGGAGGAGACUGCGGGUUCGAGUCCCGUACGGAACG, 0.848.
The value for GUUCCAUUGGCGUAAUGGUAACGCGUCUCCCUCCUAAGGAGCAGACUGCGGGUUCGAGUCCCGUACGGAACG was 0.894; that for GUUCCAUUGGAGUAAUGGUAACGCGUCUCCCUCCUAAGGGGAAGACUGCGGGUUCCAGUCCCGUACGGAACG was at most 0.5; that for GUUCCAUUGGCGUAAUGGUAAGGCAUCUCCCUCCUAAGGAGAAGACAGCGGGUUCGAGUCCCGUACGGACCG was at most 0.5.
The result for GUUCCAUUGGCGUAAUGGUAACGCGUCUCCCUCCUAAGGAGAAGACUGCGGGUUCGCGUCCCGUCCGGAACG reads 0.541; that for GUUCCAUUGGAGUAAUGGUAAGGCGUCUCCCUCCUAAGGAGAAGACUGCGGGUUCGAGUCCCGUACGGAACG, at most 0.5.
In the case of GUUCCAUUGGCGUAAUGGUAACGCGUCUCCCUCCUAAGGUGAAGACUGCGGGUUGGAGUCCCCUACGGAACG, the yeast fitness was at most 0.5.
The result for GUUCCAUUGGCGUAAUGGUAACGCGUCUCCCUCCUAAGGAGGAGACUGCGGGUUCGAGUCGCGUAAGGAACG reads at most 0.5.
The result for GUUCCAUUGGGGUAAUUGUAACGCGUCUCCCUCCUAAAGAGAUGACUGCGGGUACGAGUCCCGUACGGAACG reads at most 0.5.
The value for GUUCCAUUGGGGUAAUGGUAGCGCGUGUUCCUCCGAAGGAGAAGACUGCGGGUUCCAGUCCCACACCGAACG was at most 0.5; that for GUUCCAUUGGCGUAAUGGUAACGCGUCUCCCUCCUAAGGAGAAGCGUGCGCGUUCGAGUCCCGUACGGAACG was at most 0.5.
As to GUUCCAUUGGCGUAAUGGUAACGCGUCUCCCUCCUAAGGAGAAGUCUACGGGUUAGAGUCCCGUACGGAACG, the yeast fitness is at most 0.5.
The result for GUUCCAUUGGAGUAAUGGUAACGUGUCUCCCUCCUAAGGAGAAGACUGCGGGUUCGAGUCCCGUACGGAACG reads at most 0.5; that for GUUCCAUUGGCGUAAUGGUAACGCGUCUCCCUCCUAAGGAGAAGCCUGCGGGUUGGAGUCUCGUACGGAACG, at most 0.5; that for GUUCCAUUGGCGUAAUGGUAAUCCGUCUCCCUCCUAAGGAGAAGACUGGGGGGUCGGGUCCCGUACGGAACG, at most 0.5.
The result for GUUCCAUUGGUGUAAUGGUAACGCGUCUCCCUUCUAAGGAGAAGACUGCGGGUUCGAGUCCCGCACGGACCG reads at most 0.5; that for GUUCCAUUGGAGUAAUGGUAACGCGUCUCCCUCCUAAGGAGAAGACUGCGGGUUCGAGUCCCGUAUGGAACG, 0.592; that for GUUCCAUUGGCGUAAUGGUAACGCGUCUCCCUCCUAAGGAGAAGCCUGCGGGUUCGAGUCCCGUACGGAGCG, 0.536.
The result for GUUCCAUUGGGGUAAUGGUAACGCGUCUCCCUCCUAAGGAGAAGUCUGCGGGUUCGGGUCCCGUACGGAGCG reads at most 0.5; that for GUUCCAUUGGCGUAAUGGUAACGCGUCUCCCUCCUAAGGAGCAGACUGCGGGUUCGAGUCCCGUACGGAGCG, at most 0.5; that for GUUCCAUUGGAGUAAUGGUAACGCGUCUCCCUCCUAAGGAGAAGACUGUGGGUUCGAGUCCCGUGCGGAACG, at most 0.5.
With GUUCCAUUGGAGUAAUGGUAACGCGUCUCCCUCCUAGGGAGAAGACUGCGGGUUCGAGUCCCGUACGCAACG, the yeast fitness is 0.562.
The result for GUUCCAUUGGUGUAAUGGUAACGCGUCUCCCUCCUAAGGAGAAGACUGCGGGUUCGAGUCCCGUACGGUACG reads 0.707; that for GUUCCAUUGGCGUAAUGGUAACGCGUCUCCCUCCUAAGGAGAAGACUGCGGGUUCGCGUCCCGUCCGGACCG, 0.609; that for GUUCCAUUGGCGUAAUGGUAACGCGUCUCCCUCCUAAGGAGAAGACUGCGGGUUCGUGUCCCGUACGUAGCG, at most 0.5.
The result for GUUCCAUUGGCGUAAUGGUAACGCGUCUCCCUCCUAAGGGGGAGACUGCGGGUUCGAGCCCCGUACGGAACG reads 0.675; that for GUUCCAUUGGGGUAAUGGUAACGCGUCUCCCUCCUAAGGAGAAGACUGCGGGUUCGAGUCGCGUACGGAACG, at most 0.5; that for GUUCCAUUGGUGUAAUGGUAACGCGUCUCCCUCCUAAGGAGAAGACUGGGGGUUCGAGUCCUGUACGGAACG, at most 0.5.
The result for GUUCCAUUGGGGUAAUGGUACGGCGUCUCGCUCCUAAGGAGAAGUCUGCGGGUUCGAGUCCCGUACGGAACG reads at most 0.5; that for GUUCCAUUGGUGUAAUGGUAACGCGUCUCCCUCCUAAGGAGAAGACUGCGGGUUUGAGUCCCGUACGGAACG, 0.814.
Consider GUUCCAUUGGCGUAAUGGUAACGGGUCUCCCUCCUAAGCAGAAGACUGCGGGUUCGAGUCUCGUAUGGAACG, for which the yeast fitness was at most 0.5.
For the variant GUUCCAUUGGAGUCAUGGCAACGCGUCUCCCACCUAAGGAGCAGACUGCGGGUUCGAGUCCCGUACGGAACG, the yeast fitness is 0.664.
The result for GUUCCAUUGGCGUAAUGGUAACGCGUCUCCCUCCUAAGGAGACGACUGCGGGUUCGAGUCCAGUACGGAACG reads 0.551; that for GUUCCAUUGGCGUAAUGGUAACGCGUCUCCCUCCUAAGGAGAAGACUGCGGGUUCGAGUCCCGUACGGCACG, 0.866.
